In assay [1] the test system is Staphylococcus aureus subsp. aureus USA300. The assay can be described thus: Inhibition of methicillin-resistant Staphylococcus aureus USA300 SaeRS assessed as reduction in alpha-hemolysin mediated hemolysis of human erythrocytes at 8 uM after 8 hrs by ELISA. The method in brief:
(§1)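 Overnight cultures of wild-type USA300 or the saeS mutant were diluted 1:100 in TSB and grown to OD600 = 1. Cells at 5x10^5/ml were grown with compound for 8 h at 37 °C, 250 rpm. Supernatants were mixed 1:1 with 5% DPBS-washed human RBC for 30 min, then centrifuged, and hemolysis was read at OD540. Experiments were run in triplicate.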
On the technique in general: In an ELISA, binding on a coated surface is turned into a signal by an enzyme label.

The test system is the same in assay [2]. The assay can be described thus: Inhibition of methicillin-resistant Staphylococcus aureus USA300 SaeRS assessed as reduction in alpha-hemolysin mediated hemolysis of human erythrocytes at 4 uM after 8 hrs by ELISA. The method in brief: as §1
The test system is the same in assay [3]. The assay can be described thus: Inhibition of methicillin-resistant Staphylococcus aureus USA300 SaeRS Tn551 deletion mutant assessed as reduction in alpha-hemolysin mediated hemolysis of human erythrocytes at 15 uM after 8 hrs by ELISA relative to control. An outline of the steps:
as §1

Assay [4] shares this test system. The assay can be described thus: Inhibition of methicillin-resistant Staphylococcus aureus USA300 SaeRS Tn551 deletion mutant assessed as reduction in alpha-hemolysin mediated hemolysis of human erythrocytes at 8 uM after 8 hrs by ELISA relative to control. The method in brief: as §1

SMILES strings stand for the structures. Active and inactive are the calls of the source. The rule behind the calls is not given here.

As a reminder, the inhibition is the change of the read-out against control, counted positive when it falls. `C=C(C)C(O)CC/C(C)=C/Cc1c(O)ccc(C(=O)CC(O)c2ccc(O)cc2)c1O` (stereo unspecified): the inhibition result in assay [1] and in assay [2] was “Active” in each case. For the same compound, in assay [3], the inhibition came to 87.4%.
As to `C=C(C)C(O)CC/C(C)=C/Cc1c(O)ccc(C(=O)/C=C/c2ccc(O)cc2)c1O` (stereo unspecified) [XANTHOANGELOL B], the inhibition entry in assay [1] and in assay [2] was “Active” in each case. For the same compound, the inhibition in assay [4] was 86.9%.

(Values after ChEMBL document CHEMBL4266038, “Total Synthesis of Xanthoangelol B and Its Various Fragments: Toward Inhibition of Virulence Factor Production of Staphylococcus aureus” (J Med Chem, 2018).)
